ChEMBL document CHEMBL1687794, “Phenotypic and biochemical comparison of the carbapenem-hydrolyzing activities of five plasmid-borne AmpC β-lactamases” (2010)
Values after ≈ are worked out from the molar mass of the structure shown.

Experiments:
[1] = Activity of Beta-lactamase AmpC-B2
Procedure, shortened: (§1)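 Enzyme source: AmpC genes cloned without native promoter under lacZ control, expressed in E. coli TOP10, purified (FOX-1 by two Q-Sepharose steps, bis-Tris pH 6.8 then Tris-HCl pH 9). Hydrolysis monitored spectrophotometrically at 30°C in 100 mM sodium phosphate pH 7.0 with cephaloridine, ertapenem, imipenem or meropenem. kcat from initial rates at saturating substrate ([S] = 100 × Km).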

[2] = Ratio of Kcat to Km for Beta-lactamase DHA-1
Procedure, shortened: (§2)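 Purified TOP10-expressed AmpC enzymes, assayed spectrophotometrically at 30°C, 100 mM sodium phosphate pH 7.0. Cephaloridine Km and kcat from initial rates via Eadie-Hofstee linearization. For imipenem, Ki replaced Km, measured against cephaloridine as reporter substrate. kcat from initial rates at saturating substrate ([S] = 100 × Km) using undiluted enzyme extract. Efficiency taken as kcat/Km.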

[3] = Activity of Beta-lactamase CMY-2; procedure, shortened: as §1
[4] = Ratio of Kcat to Km for Beta-lactamase FOX-1; procedure, shortened: as §2
[5] = Ratio of Kcat to Km for Beta-lactamase AmpC-B2; procedure, shortened: as §2
[6] = Activity of Beta-lactamase FOX-1; procedure, shortened: as §1
[7] = Activity of Beta-lactamase ACC-1
Procedure, shortened: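 ACC-1 cloned without its native promoter behind the lacZ promoter, expressed in E. coli TOP10 and purified. Ki, Km and kcat measured by UV spectrophotometry at 30°C in 100 mM sodium phosphate pH 7.0. Cephaloridine Km/kcat from initial rates by Eadie-Hofstee analysis. Imipenem Ki measured against cephaloridine reporter substrate; kcat from initial rates at [S] = 100 × Km.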

[8] = Activity of Beta-lactamase ACT-1; procedure, shortened: as §1
[9] = Ratio of Kcat to Km for Beta-lactamase CMY-2; procedure, shortened: as §2
[10] = Ratio of Kcat to Km for Beta-lactamase ACT-1; procedure, shortened: as §2
[11] = Activity of Beta-lactamase DHA-1; procedure, shortened: as §1
[12] = Ratio of Kcat to Km for Beta-lactamase ACC-1; procedure, shortened: as §2
[13] = system: Escherichia coli; experiment: Antimicrobial activity against Escherichia coli TOP10 transformed with Escherichia coli ECB-1 plasmid carrying ACC-1 by agar dilution method; assay type: functional
Procedure, shortened: (§3)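 Agar dilution MICs on Mueller-Hinton agar, 10^4 CFU per spot, read by CLSI guidelines. Strains are wild-type E. coli TOP10, with or without a cloned ampC gene (native promoter removed, lacZ promoter-driven). Antibiotics tested: cefoxitin, cefuroxime, cefotaxime, ceftazidime, cefepime, imipenem, ertapenem, meropenem.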

[14] = system: Escherichia coli; experiment: Antimicrobial activity against Escherichia coli TOP10 transformed with Escherichia coli ECB2 plasmid carrying CMY-2 by agar dilution method; assay type: functional; procedure, shortened: as §3
[15] = system: Escherichia coli; experiment: Antimicrobial activity against Escherichia coli TOP10 transformed with Escherichia coli DH10B plasmid carrying DHA-1 by agar dilution method; assay type: functional; procedure, shortened: as §3
[16] = system: Escherichia coli; experiment: Antimicrobial activity against Escherichia coli TOP10 transformed with Enterobacter asburiae CIP 105006 plasmid carrying ACT-1 by agar dilution method; assay type: functional; procedure, shortened: as §3
[17] = system: Escherichia coli; experiment: Antimicrobial activity against OmpC/OmpF porin deficient Escherichia coli HB4 transformed with Escherichia coli pGLK-1 plasmid carrying FOX-1 by agar dilution method; assay type: functional
Procedure, shortened: (§4)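 Agar dilution on Mueller-Hinton agar, inoculum 10^4 CFU per spot, interpreted per CLSI. Host is E. coli HB4, which lacks OmpC and OmpF, with or without a cloned ampC gene under the lacZ promoter. Panel: cefoxitin, cefuroxime, cefotaxime, ceftazidime, cefepime, imipenem, ertapenem, meropenem.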

[18] = system: Escherichia coli; experiment: Antimicrobial activity against OmpC/OmpF porin deficient Escherichia coli HB4 by agar dilution method; assay type: functional; procedure, shortened: as §4
[19] = system: Escherichia coli; experiment: Antimicrobial activity against OmpC/OmpF porin deficient Escherichia coli HB4 transformed with Escherichia coli EC-6 plasmid carrying AmpC-B2 by agar dilution method; assay type: functional; procedure, shortened: as §4
[20] = system: Escherichia coli; experiment: Antimicrobial activity against Escherichia coli TOP10 transformed with Escherichia coli EC-6 plasmid carrying AmpC-B2 by agar dilution method; assay type: functional; procedure, shortened: as §3
[21] = system: Escherichia coli; experiment: Antimicrobial activity against Escherichia coli TOP10 by agar dilution method
[22] = system: Escherichia coli; experiment: Antimicrobial activity against OmpC/OmpF porin deficient Escherichia coli HB4 transformed with Escherichia coli ECB-1 plasmid carrying ACC-1 by agar dilution method; assay type: functional; procedure, shortened: as §4
[23] = system: Escherichia coli; experiment: Antimicrobial activity against OmpC/OmpF porin deficient Escherichia coli HB4 transformed with Escherichia coli DH10B plasmid carrying DHA-1 by agar dilution method; assay type: functional; procedure, shortened: as §4
[24] = system: Escherichia coli; experiment: Antimicrobial activity against OmpC/OmpF porin deficient Escherichia coli HB4 transformed with Enterobacter asburiae CIP 105006 plasmid carrying ACT-1 by agar dilution method; assay type: functional; procedure, shortened: as §4
[25] = system: Escherichia coli; experiment: Antimicrobial activity against OmpC/OmpF porin deficient Escherichia coli HB4 transformed with Escherichia coli ECB2 plasmid carrying CMY-2 by agar dilution method; assay type: functional; procedure, shortened: as §4
[26] = system: Escherichia coli; experiment: Antimicrobial activity against Escherichia coli TOP10 transformed with Escherichia coli pGLK-1 plasmid carrying FOX-1 by agar dilution method; assay type: functional; procedure, shortened: as §3

Structure (SMILES) | MIC [13] [µg/mL] | MIC [14] [µg/mL] | MIC [15] [µg/mL] | MIC [16] [µg/mL] | MIC [17] [µg/mL] | MIC [18] [µg/mL] | MIC [19] [µg/mL] | MIC [20] [µg/mL] | MIC [21] [µg/mL] | MIC [22] [µg/mL] | MIC [23] [µg/mL] | MIC [24] [µg/mL] | MIC [25] [µg/mL] | MIC [26] [µg/mL] | also measured
O=C(Cc1cccs1)N[C@@H]1C(=O)N2C(C(=O)[O-])=C(C[n+]3ccccc3)CS[C@H]12 | – | – | – | – | – | – | – | – | – | – | – | – | – | – | Km [1]: 950 µM; kcat [1]: 240 s⁻¹; kcat/Km [2]: 595000 M⁻¹ s⁻¹; Km [3]: 125 µM; kcat [3]: 412 s⁻¹; kcat/Km [4]: 360000 M⁻¹ s⁻¹; kcat/Km [5]: 250000 M⁻¹ s⁻¹; Km [6]: 630 µM; kcat [6]: 228 s⁻¹; Km [7]: 420 µM; kcat [7]: 140 s⁻¹; Km [8]: 420 µM; kcat [8]: 481 s⁻¹; kcat/Km [9]: 3.3e+06 M⁻¹ s⁻¹; kcat/Km [10]: 1.14e+06 M⁻¹ s⁻¹; Km [11]: 330 µM; kcat [11]: 196 s⁻¹; kcat/Km [12]: 330000 M⁻¹ s⁻¹
CO/N=C(\C(=O)N[C@@H]1C(=O)N2C(C(=O)[O-])=C(C[N+]3(C)CCCC3)CS[C@H]12)c1csc(N)n1 [CEFEPIME] | 0.125 (≈ 0.26 µM) | 1 (≈ 2.08 µM) | 0.064 (≈ 0.133 µM) | 0.25 (≈ 0.52 µM) | 8 (≈ 16.6 µM) | 1 (≈ 2.08 µM) | 1 (≈ 2.08 µM) | 0.06 (≈ 0.125 µM) | 0.06 (≈ 0.125 µM) | 4 (≈ 8.32 µM) | 2 (≈ 4.16 µM) | 4 (≈ 8.32 µM) | – | – | –
CO/N=C(\C(=O)N[C@@H]1C(=O)N2C(C(=O)O)=C(COC(C)=O)CS[C@H]12)c1csc(N)n1 [CEFOTAXIME] | 1 (≈ 2.2 µM) | 128 (≈ 281 µM) | 8 (≈ 17.6 µM) | 64 (≈ 141 µM) | 32 (≈ 70.3 µM) | 4 (≈ 8.78 µM) | 4 (≈ 8.78 µM) | 0.5 (≈ 1.1 µM) | 0.06 (≈ 0.132 µM) | 4 (≈ 8.78 µM) | 128 (≈ 281 µM) | 64 (≈ 141 µM) | 256 (≈ 562 µM) | 16 (≈ 35.1 µM) | –
CO[C@@]1(NC(=O)Cc2cccs2)C(=O)N2C(C(=O)O)=C(COC(N)=O)CS[C@@H]21 [CEFOXITIN] | 2 (≈ 4.68 µM) | 128 (≈ 299 µM) | 32 (≈ 74.9 µM) | 512 (≈ 1200 µM) | > 512 | 256 (≈ 599 µM) | 512 (≈ 1200 µM) | 128 (≈ 299 µM) | 2 (≈ 4.68 µM) | 256 (≈ 599 µM) | > 512 | > 512 | > 512 | 512 (≈ 1200 µM) | –
CC(C)(O/N=C(\C(=O)N[C@@H]1C(=O)N2C(C(=O)[O-])=C(C[n+]3ccccc3)CS[C@H]12)c1csc(N)n1)C(=O)O [CEFTAZIDIME] | 8 (≈ 14.6 µM) | 256 (≈ 468 µM) | 64 (≈ 117 µM) | 128 (≈ 234 µM) | 512 (≈ 937 µM) | 4 (≈ 7.32 µM) | 8 (≈ 14.6 µM) | 1 (≈ 1.83 µM) | 0.06 (≈ 0.11 µM) | 16 (≈ 29.3 µM) | 256 (≈ 468 µM) | > 512 | > 512 | 64 (≈ 117 µM) | –
CO/N=C(\C(=O)N[C@@H]1C(=O)N2C(C(=O)O)=C(COC(N)=O)CS[C@H]12)c1ccco1 [CEFUROXIME] | 1 (≈ 2.36 µM) | 128 (≈ 302 µM) | 128 (≈ 302 µM) | 512 (≈ 1210 µM) | > 512 | 32 (≈ 75.4 µM) | 512 (≈ 1210 µM) | 128 (≈ 302 µM) | 1 (≈ 2.36 µM) | 128 (≈ 302 µM) | > 512 | > 512 | > 512 | 256 (≈ 603 µM) | –
C[C@@H](O)[C@H]1C(=O)N2C(C(=O)O)=C(S[C@@H]3CN[C@H](C(=O)Nc4cccc(C(=O)O)c4)C3)[C@H](C)[C@H]12 [ERTAPENEM] | 0.006 (≈ 0.0126 µM) | 0.064 (≈ 0.135 µM) | 0.012 (≈ 0.0252 µM) | 0.016 (≈ 0.0336 µM) | 4 (≈ 8.41 µM) | 1 (≈ 2.1 µM) | 2 (≈ 4.21 µM) | 0.064 (≈ 0.135 µM) | 0.006 (≈ 0.0126 µM) | 2 (≈ 4.21 µM) | 16 (≈ 33.6 µM) | 256 (≈ 538 µM) | 256 (≈ 538 µM) | 0.032 (≈ 0.0673 µM) | –
C[C@@H](O)[C@H]1C(=O)N2C(C(=O)O)=C(SCCNC=N)C[C@H]12 [IMIPENEM ANHYDROUS] | – | 0.5 (≈ 1.67 µM) | – | – | 0.5 (≈ 1.67 µM) | – | 0.5 (≈ 1.67 µM) | 0.125 (≈ 0.418 µM) | – | 0.5 (≈ 1.67 µM) | 2 (≈ 6.68 µM) | 16 (≈ 53.4 µM) | 32 (≈ 107 µM) | 0.25 (≈ 0.835 µM) | Km [1]: 35 µM; kcat [1]: 0.08 s⁻¹; Km [3]: 1 µM; kcat [3]: 0.04 s⁻¹; kcat/Km [4]: 300 M⁻¹ s⁻¹; kcat/Km [5]: 2000 M⁻¹ s⁻¹; Km [6]: 35 µM; kcat [6]: 0.01 s⁻¹; kcat [7]: < 0.001 s⁻¹; Km [8]: 3 µM; kcat [8]: 0.02 s⁻¹; kcat/Km [9]: 40000 M⁻¹ s⁻¹; kcat/Km [10]: 7000 M⁻¹ s⁻¹; kcat [11]: < 0.001 s⁻¹
C[C@@H](O)[C@H]1C(=O)N2C(C(=O)O)=C(S[C@@H]3CN[C@H](C(=O)N(C)C)C3)[C@H](C)[C@H]12 [MEROPENEM] | 0.032 (≈ 0.0834 µM) | 0.064 (≈ 0.167 µM) | 0.032 (≈ 0.0834 µM) | 0.032 (≈ 0.0834 µM) | 0.75 (≈ 1.96 µM) | 0.032 (≈ 0.0834 µM) | 0.032 (≈ 0.0834 µM) | 0.032 (≈ 0.0834 µM) | 0.032 (≈ 0.0834 µM) | 0.5 (≈ 1.3 µM) | 1 (≈ 2.61 µM) | 4 (≈ 10.4 µM) | 8 (≈ 20.9 µM) | 0.125 (≈ 0.326 µM) | –
